The list is not random: actives were taken first. Their share in the collection is about 4%.
TAAR1 antag: human TAAR1 antagonism | Q96RJ0 | CHO RD-HGA16 TAAR1, Fluo-8 calcium fluorescence, antagonist | inhibition, % at 3 µM | 1.5% of 360,000 active;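 active means inhibition above a per-plate cutoff, the mean inhibition of test compounds on that plate plus 3 SD, cut at about 49% in these data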;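 further: 0% = DMSO plus EC80 beta-PEA response and 100% = DMSO alone without agonist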
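System: RD-HGA16 CHO cells with stable hTAAR1 and Gα16 | Probe or stimulus: EC80 β-phenethylamine stimulus | Dosing: 3 µM, single point | Times: Dye loading 75 min at 37 °C, then 30 min room temperature | Measured by: Fluo-8 calcium-sensitive fluorescence | Read-out basis: % inhibition of agonist calcium response | Replicates: n of 1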
GPR7 antag: human neuropeptides B/W receptor 1 antagonism. 1.1% of 290,000 active. inhibition, % at 4.4 µM. P48145. GPR7-expressing cells, fluorescence antagonist assay; in the data active means inhibition above about 16%, passing the limit was not always enough;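 further: cells stimulated with the agonist NPW; 0% = agonist with vehicle and 100% = vehicle without agonist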
TAAR1 ag: human TAAR1 agonism | Q96RJ0 | CHO RD-HGA16 TAAR1, Fluo-8 calcium fluorescence; vehicle wells 0%, saturating PEA agonist 100% | activation, % at 3 µM | 0.99% of 360,000 active | AID 624467;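 active means activation above the mean activation of all test compounds in the run plus 3 SD, cut at about 38% in these data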
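Repeats: no replicates (n 1) | Material: CHO-derived RD-HGA16 cells with stable Gα16 and human TAAR1 | Technique: Kinetic Fluo-8 calcium fluorescence | Schedule: 17-24 h seeding, 75 min 37 °C dye, 30 min RT | Evaluation: % activation from peak over basal fluorescence ratio, DMSO-to-PEA scaled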
MPTP block: blocks calcium-induced mitochondrial swelling; isolated mouse mitochondria, Ca2+ swelling absorbance, 30 min; inhibition, % at 10 µM; 1.4% of 360,000 active;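 active means inhibition of 50% or more, scaled per plate between neutral and stimulator controls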;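 further: 0% = DMSO wells given calcium and 100% = 1 mM EGTA wells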
DAGLB inhibitor: blocks human DAGLB lipase activity; inhibition, % at 5.17 µM; HEK293T DAGLB membrane lysate, EnzChek fluorogenic substrate; 0.059% of 340,000 active; Q8NCG7; in the data active means inhibition above about 34%;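 further: 0% = enzyme with vehicle and 100% = wells lacking enzyme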
Target sequence (Q8NCG7 whole entry, looked up): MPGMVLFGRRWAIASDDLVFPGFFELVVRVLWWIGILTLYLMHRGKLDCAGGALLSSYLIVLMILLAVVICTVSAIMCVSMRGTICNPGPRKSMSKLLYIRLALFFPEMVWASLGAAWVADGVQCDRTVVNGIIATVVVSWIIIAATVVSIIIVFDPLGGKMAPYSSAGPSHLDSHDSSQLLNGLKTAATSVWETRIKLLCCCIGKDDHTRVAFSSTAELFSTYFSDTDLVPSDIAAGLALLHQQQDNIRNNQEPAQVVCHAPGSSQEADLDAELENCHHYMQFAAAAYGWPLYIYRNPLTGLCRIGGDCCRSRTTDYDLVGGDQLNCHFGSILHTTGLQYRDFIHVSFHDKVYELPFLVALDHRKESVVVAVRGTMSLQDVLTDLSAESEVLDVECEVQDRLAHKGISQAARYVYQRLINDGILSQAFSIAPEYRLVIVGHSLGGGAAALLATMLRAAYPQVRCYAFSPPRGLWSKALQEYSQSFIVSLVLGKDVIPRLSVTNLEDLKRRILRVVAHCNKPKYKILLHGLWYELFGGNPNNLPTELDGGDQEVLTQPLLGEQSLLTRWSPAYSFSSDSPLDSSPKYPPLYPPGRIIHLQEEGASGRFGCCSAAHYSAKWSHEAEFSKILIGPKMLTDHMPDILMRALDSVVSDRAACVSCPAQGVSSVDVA
nonsel antag count: counter-screen for TAAR1 antagonists: nonselective antagonists | AID 651780 | inhibition, % at 3 µM | 77% of 2,400 active | shares compounds with TAAR1 antag | counterscreen cell line, calcium fluorescence, antagonist mode; in the data active means inhibition above about 22%;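 further: CHO-Ga16 host cells stimulated with ATP at an EC80 level; 0% = agonist EC80 plus vehicle and 100% = vehicle without agonist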
TAAR1 ant conf: human TAAR1 antagonism, confirmed. shares compounds with TAAR1 antag. TAAR1-expressing cells, fluorescence antagonist read-out. inhibition, % at 3 µM. 40% of 2,400 active; in the data active means inhibition above about 49%;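 further: CHO-Ga16 host cells challenged with agonist PEA near its EC80; 0% = agonist at EC80 plus vehicle and 100% = vehicle with no agonist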
Ga16 nonsel ag: nonselective Ga16 agonism, counter-screen; shares compounds with TAAR1 antag; Ga16-expressing cells, calcium fluorescence, agonist counterscreen; activation, % at 3 µM; 18% of 2,400 active; in the data active means activation above about 12%;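 further: 0% = vehicle wells and 100% = saturating stimulus response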
TAAR1 ag count: counter-screen for human TAAR1 antagonists: TAAR1 agonists. hTAAR1 cell line, fluorescence activation, agonist mode. 2% of 2,400 active. shares compounds with TAAR1 antag. activation, % at 3 µM; in the data active means activation above about 37%;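 further: CHO cells stably expressing TAAR1 with calcium dye readout; 0% = DMSO vehicle and 100% = full agonist response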
Active calls of the source: *; nt = no result given.

SMILES	TAAR1 antag	GPR7 antag	TAAR1 ag	MPTP block	DAGLB inhibitor	nonsel antag count	TAAR1 ant conf	Ga16 nonsel ag	TAAR1 ag count
COc1ccccc1CCn1cnc(-c2cccc(Cl)c2)c1CC(C)C	51*	nt	14	nt	nt	33*	52*	9	38*
COc1ccc(-c2csc(NC(=O)CN3C(=O)C4CC=CCC4C3=O)n2)cc1OC (centres undefined)	27	-7	12	-1	1	nt	nt	nt	nt
Cc1ncc(CO)c2c1Oc1nc(-c3ccccc3)nc(SCC(=O)N(C)c3ccccc3)c1C2	62*	-12	8	nt	nt	27*	46	6	7
COC(=O)c1ccccc1NC(=O)CSc1nc(O)cc(=O)n1C1CCCC1	-3	-2	1	1	13	nt	nt	nt	nt
Cc1cccc(COCC(CC(C)C)N2CCN(C(=O)c3ccc(C(C)(C)C)cc3)CCC2=O)c1 (centres undefined)	71*	3	10	-2	-14	32*	57*	7	17
CC(C)(C)OC(=O)CNC(=O)c1nc[nH]c1C(=O)NCc1ccc(CNC(=O)OC(C)(C)C)cc1	70*	-3	18	1	-3	41*	54*	16*	17
CCOC(=O)c1c(C)[nH]c(C)c1C(=O)COC(=O)/C=C/c1ccc(OC(F)F)cc1	52*	-9	6	0	-4	34*	40	7	2
CC(C)(C)S(=O)N1Cc2cc(C(=O)NCc3ccc4c(c3)OCO4)nc(-c3cccc(-c4ccccc4)c3)c2[C@@H]1CCO (some centres undefined)	27	nt	5	-1	nt	nt	nt	nt	nt
COc1ccc(-c2cc(C(=O)NCCCN3CCCC3=O)c3ccccc3n2)cc1	50*	nt	10	-2	-3	20	33	7	3
Cc1ccccc1NC(NC(=O)c1cccs1)C(Cl)(Cl)Cl (centres undefined)	52*	-1	13	4	-2	20	38	13*	16
COc1ccc(CNC(=O)C(c2ccco2)N(Cc2ccccc2)C(=O)Cc2cccs2)cc1 (centres undefined)	85*	0	20	1	-5	33*	55*	12*	12
COc1ccc2[nH]c(=O)c(CN(C3CCCCC3)C(c3nnnn3Cc3ccco3)C(C)C)cc2c1 (centres undefined)	nt	8	nt	-5	16	nt	nt	nt	nt
Cc1cc(C)nc(NS(=O)(=O)c2ccc(NC(=O)c3cc(-c4ccccc4)nc4ccccc34)cc2)n1	6	4	5	-3	3	nt	nt	nt	nt
Cc1ccc(C(=O)Nc2cccc(C(=O)N/N=C/c3ccccc3F)c2)cc1	65*	-22	13	2	-2	30*	48	8	3
Cc1cnc(C(=O)OCC(=O)Nc2ncc(Cl)cc2Cl)cn1	26	nt	8	-1	-3	nt	nt	nt	nt
Cc1cc(CNC(=O)c2cc(COc3ccc(F)c(F)c3)on2)nn1C	-28	-13	9	0	-1	nt	nt	nt	nt
C=CC[C@@H](CC(=O)N(CCO)Cc1ccccc1)C(=O)NC[C@H](OC(=O)[C@@H](CC=C)Cc1ccc(F)cc1)c1ccccc1	89*	nt	20	0	-5	36*	63*	9	10
O=C(Nc1cccnc1)c1cc(-c2cccc(Br)c2)nc2ccccc12	65*	-10	2	1	0	27*	47	5	5
CCCN(CC(=O)Nc1ccccc1C)C(=O)C1CCN(c2ncnc3sc(C)c(C)c23)CC1	60*	nt	10	-2	-1	31*	51*	7	5
CCS(=O)(=O)N1CCN(c2ncnc3sc(C)c(C)c23)CC1	6	-7	1	0	-3	nt	nt	nt	nt
O=C(ONC1=NCCCCC1)c1ccc([N+](=O)[O-])cc1	-3	5	8	0	-2	nt	nt	nt	nt
Cc1nn(-c2ccccn2)c2nc(-c3cccs3)cc(C(=O)NCc3ccco3)c12	60*	4	14	1	5	32*	49*	5	4
COc1cc2oc3cc(C#Cc4ccc(N)cc4)ccc3c(=O)c2cc1OC	52*	nt	8	0	3	29*	35	3	7
CC1=NN(C(=O)c2csc(C)c2)C(O)(C(F)(F)F)C1 (centres undefined)	-1	-1	8	-2	-1	nt	nt	nt	nt
CC(=O)Nc1cccc(C(=O)N/N=C/c2ccccc2F)c1	10	-7	5	0	-2	nt	nt	nt	nt
SMILES	TAAR1 antag	GPR7 antag	TAAR1 ag	MPTP block	DAGLB inhibitor	nonsel antag count	TAAR1 ant conf	Ga16 nonsel ag	TAAR1 ag count
COc1ccccc1CN(C)C(=O)c1cc(-c2cccs2)nc2ccccc12	70*	-3	12	0	-4	37*	56*	6	5
COc1cccc(NC(=O)CN(C)C(=O)c2cc(-c3ccc(F)cc3)nc3ccccc23)c1	75*	nt	6	1	1	40*	60*	9	5
COc1ccc(-c2cc(C(F)(F)F)c(C#N)c(=O)[nH]2)cc1	-35	-5	-2	11	6	nt	nt	nt	nt
CC(=O)c1c(C)[nH]c(C(=O)OCC(=O)Nc2ccc(Cl)c(S(=O)(=O)N(C)C)c2)c1C	68*	-6	12	40	3	28*	48	12*	11
COc1cc2c(cc1OC)[C@@H](NC(=O)c1ccncc1)[C@H](C)[C@H]2c1ccccc1	-11	nt	0	nt	nt	nt	nt	nt	nt
O=C(CCN1CCCCC1)c1ccccc1	-11	-11	18	4	3	nt	nt	nt	nt
C=CC[C@@H](CC(=O)N(CCO)Cc1ccccc1)C(=O)NC[C@@H](OC(=O)[C@@H](CC=C)CC(=O)OC(C)(C)C)c1ccccc1	59*	nt	17	0	-5	29*	39	8	10
CC(C)C(=O)NC(=S)Nc1ccccc1C(F)(F)F	6	-7	19	4	-1	nt	nt	nt	nt
CCO/C(C)=N/Oc1cc(OC)cc(OC)c1	-10	nt	-2	1	nt	nt	nt	nt	nt
COc1ccc(-c2ccc(CN3C(C(C)C)C(=O)N(Cc4cn(CCC5OCCCO5)nn4)CCS3(=O)=O)cc2)cc1OC (centres undefined)	-17	nt	7	-1	2	nt	nt	nt	nt

Screening results deposited in PubChem by several laboratories.
